# Bioassay records from PubChem.
# Sampled rows, rich in hits. Any-hit rate of the full collection: about 3.1%.
# PAX8 inh HTS – inhibitors of PAX8-driven TPO luciferase reporter, primary screen, RMG-I cells, single concentration; SteadyGlo, 24 h; inhibition, % at 12.6 µM; 1.2% of 360,000 active; AID 652154, 2013;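 active means mean replicate inhibition at least 60% with every replicate also reaching 60%; inconclusive means only one of the two criteria is met; inactive means mean below 60% and not all replicates reaching 60%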;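 further: luciferase light reporting Pax8 driven TPO promoter activity; plate controls were median of neutral control wells for no effect and mitoxantrone controls for full effect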
# PGC1a acetyl inh – inhibitors of PGC1a acetylation signal, primary screen, cell-based, U2OS, AlphaScreen, inhibitor mode; AlphaScreen anti-acetyl-lysine; with virally co-expressed GCN5 acetyltransferase; inhibition, % at 15.6 µM; 0.17% of 350,000 active; AID 651687, 2012;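 active means every replicate shows inhibition of at least 40%; inconclusive means mean inhibition at least 40% but some replicate below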;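 further: 0% = neutral control wells and 100% = positive control wells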
# EWS-Fli inh – EWS/Fli-driven NR0B1 reporter inhibitors, primary screen, A673 cells, NR0B1 luciferase, luminescence, MLPCN library. viability-normalised. inhibition, % at 12.6 µM. 0.67% of 350,000 active. AID 651661, 2012;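 active means mean inhibition of at least 50% after viability correction, with every replicate also passing that limit; inconclusive means mean reaches 50% but only one of two replicates passes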;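 further: firefly luciferase signal divided by Alamar Blue viability fluorescence both relative to DMSO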
# Env fusion inh – inhibitors of HIV-1 Env-driven cell-cell fusion, primary screen, HeLa-JRFL effector, CEM21 target cells, luciferase. AID 651610, 2012. inhibition, % at 12.3 µM. 1.1% of 360,000 active;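 active means mean replicate inhibition score of at least 50 and every replicate individually at or above 50; inconclusive means only one of the two criteria met; inactive means mean below 50 and not all replicates reaching 50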;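 further: 0% = plate neutral controls and 100% = maraviroc near 300 nM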
# FN deposit inh – inhibitors of fibronectin matrix deposition, primary screen, AH1F cells, Alexa488-fibronectin fluorescence, plate reader; AH1F fibroblasts, overnight; inhibition, % at 12.6 µM; 0.086% of 350,000 active;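 active means mean inhibition across replicates of 30% or more, regardless of how many single replicates reach that level; inconclusive means mean under 30% yet at least half of replicates reach 30%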;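 further: positive control wells lacked labelled fibronectin entirely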
#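 Assay system: AH1F fibroblasts assembling fluorescent fibronectin matrix; Amount: 10000 AH1F cells per well; Buffer or medium: DMEM, 2% serum; Probe or stimulus: Alexa488-fibronectin, 24 nM final in well; Doses: single compound dose, delivered by pin transfer; Incubation: 1 h adhesion, overnight exposure; Measured by: fluorescence 485/525 nm; Read-out: fibronectin deposition inhibition.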
# FGF22 binding – binders of human FGF22 protein, primary screen, FGF22 synaptogenesis inhibitor project, biophysical, thermal shift, single point | recombinant FGF22 thermal shift, SYPRO orange fluorescence; percent of sucrose octasulfate shift, DMSO zero | 1.5% of 340,000 active | Fibroblast growth factor 22 (Homo sapiens), Q9HCT0 | AID 651658, 2012 | activity (Tm shift, normalised), % at 9.99 µM;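 active means mean Tm shift, scaled 0 neutral to 100 positive control, at about 1.3% or above, every replicate too, limit read from the data; inconclusive means no clear call, values can overlap the other calls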
# Target sequence (Q9HCT0 whole entry, looked up): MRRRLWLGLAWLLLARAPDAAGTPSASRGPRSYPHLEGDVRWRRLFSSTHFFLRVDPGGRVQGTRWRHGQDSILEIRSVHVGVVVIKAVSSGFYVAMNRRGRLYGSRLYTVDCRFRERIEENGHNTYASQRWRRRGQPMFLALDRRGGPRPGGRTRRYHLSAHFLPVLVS
# Starred values were filed as active, the others as inactive; ? = inconclusive; nt = no result shown; [ ] = remark or other dose.
SMILES,PAX8 inh HTS,PGC1a acetyl inh,EWS-Fli inh,Env fusion inh,FN deposit inh,FGF22 binding
Cc1nn(C)c(Oc2cccc(C(F)(F)F)c2)c1C=O,2.7,4.0,5.7,-2.0,-0.4,43.3*
C[C@@H]1CCCCO[C@H](CN(C)C(=O)Nc2ccc3c(c2)OCO3)[C@H](C)CN([C@H](C)CO)C(=O)c2cc(N(C)C)ccc2O1,3.1,-5.2,-4.0,0.6[16.7 µM],nt,-2.0
COc1ccc(S(=O)(=O)N(C)C[C@@H]2OCCCC[C@@H](C)Oc3ccc(NC(=O)Nc4c(C)noc4C)cc3C(=O)N([C@H](C)CO)C[C@H]2C)cc1,7.4,10.7,-0.4,19.8[16.7 µM],-2.7,-0.3
N#CCCN1CCN(C2=NC(=O)/C(=C\c3cccs3)S2)CC1,-37.8,nt,-7.1,-4.0,-3.7,44.1*
CNC(=S)N/N=C/c1ccc(-c2cccc(C(=O)O)c2)o1,-36.1,2.5,11.7,7.5,-3.0,0.2
Cn1c(=O)c2nc3ccccc3nc2n(C)c1=O,23.0,-2.2,5.6,14.5,0.7,43.4*
c1ccc(CSc2nnc(Cc3ccccn3)o2)cc1,65.0*,nt,nt,-22.2,4.7,nt
Cc1ccccc1S(=O)(=O)N[C@H]1CC[C@H](CCn2cc(Cc3ccccc3)nn2)O[C@@H]1CO,-6.2,60.9*,-4.0,4.0[16.7 µM],13.6,0.0
CSCc1ccc(C(=O)OCc2nc3ccccc3s2)o1,-25.1,5.3,-82.3,nt,0.1,42.9*
COc1ccc(S(=O)(=O)Nc2ccc3c(c2)C(=O)N([C@H](C)CO)C[C@H](C)[C@H](CN(C)C(=O)Nc2ccccc2)OCCCC[C@H](C)O3)cc1,-1.5,-17.5,8.1,59.8*[16.7 µM],-0.3,-0.8
COC(=O)c1ccc(CO/N=C/c2ccc(OC)cc2)o1,-75.1,nt,-37.6,-13.6,nt,43.8*
O=C(C[C@H]1CC[C@@H]2[C@H](COC[C@H](O)CN2Cc2cccc(C(F)(F)F)c2)O1)NCc1ccc(Cl)cc1,34.0,-1.3,9.3,19.3[16.7 µM],-8.6,-0.4
OC[C@H]1[C@H]2c3ccccc3NC[C@H]2N1Cc1ccccc1Cl,25.5,10.2,10.1,nt,3.0,0.2
CC(C)(C)c1ccc(C(=O)CCCSC2=C(C#N)C(c3ccco3)C3=C(CCCC3=O)N2)cc1 (centres undefined),31.3,-12.5,nt,79.0*,-3.9,nt
O=C(CSc1nc2ccccc2c(=O)n1-c1ccc(F)cc1F)Nc1ccc2c(c1)CCC2,24.0,nt,-12.7,13.4,nt,0.2
Cn1c(SCc2nc(-c3ccc(Cl)cc3)no2)nnc1-c1cccs1,nt,6.1,nt,83.4*,-7.6,nt
C[C@@H]1CN([C@@H](C)CO)C(=O)Cc2cc(NS(=O)(=O)c3ccc(Cl)cc3)ccc2O[C@H]1CN(C)S(C)(=O)=O,1.6,2.0,-1.7,1.8[16.7 µM],nt,-0.1
OCCOCCn1c(CCNc2nc(-c3ccc(Cl)cc3)cs2)nc2cc(Cl)c(Cl)cc21,3.8,nt,11.2,81.1*,-2.9,0.3
Cc1sc2nc(CN(Cc3ccccc3)C(=O)NC3CCCCC3)[nH]c(=O)c2c1C,nt,-15.4,nt,-15.8,2.4,nt
CC(C)(C)NC(=O)C(c1ccncc1)n1c(=O)c(-c2cc3ccccc3[nH]2)nc2ccccc21 (centres undefined),-18.9,nt,-12.5,58.2*,-0.2,0.5
C[C@@H]1CN([C@@H](C)CO)C(=O)c2cc(NC(=O)Nc3ccc4c(c3)OCO4)ccc2O[C@@H](C)CCCCO[C@H]1CN(C)Cc1ccc(Cl)c(Cl)c1,nt,-14.1,5.2,66.6*[16.7 µM],nt,0.1
CCCCCCC[N+](CC)(CC)CCCCc1ccc(Cl)cc1,87.4*,14.1,19.2,6.5,-8.5,-0.3
Cc1noc(C)c1NC(=O)Nc1ccc2c(c1)C(=O)N([C@@H](C)CO)C[C@@H](C)[C@H](CN(C)C(=O)C1CCCCC1)OCCCC[C@@H](C)O2,12.0,-2.9,4.0,-31.0[16.7 µM],nt,0.4
S=C(NCCc1ccccc1)Nc1ccc(Cl)cc1,-78.7,nt,-14.9,-12.0,22.4,1.5*
C=C1C(=O)O[C@@H]2[C@H]1CC[C@H](C)[C@]1(O)CCC(=O)[C@@]21C,89.5*,6.6,-9.5,8.8,3.1,-0.1
SMILES,PAX8 inh HTS,PGC1a acetyl inh,EWS-Fli inh,Env fusion inh,FN deposit inh,FGF22 binding
COc1ccccc1CNC(=O)C[C@@H]1C[C@H]2c3cc(NS(=O)(=O)c4ccc(F)cc4)ccc3O[C@H]2[C@H](CO)O1,25.3,-5.9,9.1,3.3[16.7 µM],nt,-0.5
CN(C(=O)c1cccc(NC(=O)Cc2ccc(NC(=O)C3CCCN(C(=O)C4CC4)C3)cc2)c1)C1CCCC1 (centres undefined),13.2,nt,-7.2,-11.3,2.7,43.4*
C[C@@H]1CCCCO[C@H](CN(C)C(=O)Nc2ccc(C(F)(F)F)cc2)[C@@H](C)CN([C@H](C)CO)C(=O)c2cc(NS(=O)(=O)c3ccccc3)ccc2O1,7.1,-0.4,3.0,-29.4[16.7 µM],4.1,-0.4
OCC[C@H]1C[C@H](O)[C@@H](O)[C@@]2(OCc3ccccc32)O1,-27.2,-12.1,-16.8,0.6,3.3,0.0
CC(=O)N1CCN(c2ccc(NC(=O)c3ccc(Br)o3)cc2Cl)CC1,-13.7,19.4,-60.7,-17.9,0.1,0.2
COc1cc(/C=C/C(=O)NCc2nc3ccccc3[nH]2)cc(OC)c1OC,-4.1,-22.1,3.3,-3.3,1.2,-0.1
CN(C)c1ccc(/C=N/NC(=O)c2ccc3nc[nH]c3c2)cc1,-15.7,10.8,-12.3,18.0,-0.2,0.8
CCc1ccc(OCC(=O)NC(=S)Nc2ccc(C(=O)O)cc2)cc1,0.0,-2.3,6.7,10.4,4.2,0.2
CC1CC(=O)NN=C1c1cccs1 (centres undefined),-12.4,7.6,-6.1,-1.2,5.1,0.1
C[C@H]1CCCCO[C@@H](CN(C)S(=O)(=O)c2ccc(F)cc2)[C@@H](C)CN([C@@H](C)CO)C(=O)c2cc(NS(=O)(=O)c3ccc(Cl)cc3)ccc2O1,68.6*,-2.2,-4.0,33.7[16.7 µM],-0.4,nt
CCc1ccc(NC(=O)CSc2nc3n[nH]c(C)c3c(=N)n2-c2cccc(OC)c2)cc1,nt,-10.9,nt,58.7*,-2.0,nt
CCCCOc1ccc(C(=O)CCN2CCOCC2)cc1,69.0*,-0.3,-9.3,9.5,3.2,0.4
C[C@H]1CN([C@@H](C)CO)S(=O)(=O)c2ccc(C3=CCCCC3)cc2O[C@@H]1CN(C)C(=O)C1CC1,nt,-13.3,0.5,22.4[16.7 µM],nt,0.1
O=C(Nc1nc2ccccc2s1)c1ccccc1[N+](=O)[O-],-20.0,-22.9,-56.1,-39.4,-0.2,0.1
O=C(C1CCCC1)N1[C@H](CO)[C@@H]2c3ccccc3N(S(=O)(=O)c3ccc(F)cc3)C[C@@H]21,-11.3,-10.5,1.3,nt,1.6,-0.1
O=C(Nc1cccc(O)c1)C(=O)Nc1ccccn1,67.5*,nt,7.7,nt,0.0,0.1
O=C(c1cc(-c2cccs2)on1)N1CCN(C(c2ccccc2)c2ccccc2)CC1,99.1*,-15.2,nt,11.6,-6.4,nt
CCN(CC)S(=O)(=O)c1cccc(-c2nnc(SCC(=O)N3CCC(C(=O)O)CC3)n2N)c1,-8.0,9.5,4.2,0.8,-11.1,0.1
